According to ChEMBL document CHEMBL1144502, “Synthesis and biological evaluation of imidazo[1,2-a]pyridine derivatives as novel PI3 kinase p110alpha inhibitors” (Bioorg Med Chem, 2007):

Experiments:
[1] = molecular target: Phosphatidylinositol 4,5-bisphosphate 3-kinase catalytic subunit alpha isoform (Bos taurus, UniProt P32871); assay: Inhibition of GST-tagged bovine PI3K p110-alpha by SPA
Method in brief: (§1)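 Radiometric SPA. Enzyme and compound (in DMSO) in 20 mM Tris-HCl pH 7.4, 160 mM NaCl, 2 mM DTT, 30 mM MgCl2, 0.4 mM EDTA, 0.4 mM EGTA. Stopped with wheat germ agglutinin-coated SPA beads in PBS, then centrifuged. IC50 is the mean of at least two determinations.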

A375 (human) = assay: Antiproliferative activity against human A375 cells after 46 hrs; conditions: A375, 46 h
HeLa [2] = assay: Suppression of tumor growth in BALB/c nu/nu mouse implanted with human HeLa cells at 25 mg/kg, ip after 2 weeks relative to control; type: functional; conditions: route intraperitoneal
Method in brief: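 HeLa xenografts in nude mice, five animals per group. Dosing began when tumours reached about 100 mm³. 25 mg/kg (as free base) given ip once daily for 2 weeks, suspended in 20% hydroxypropyl-β-cyclodextrin/saline; the vehicle group served as control. Tumour volume = 1/2 × (short diameter)² × (long diameter).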

[3] = molecular target: Phosphatidylinositol 4,5-bisphosphate 3-kinase catalytic subunit gamma isoform (Homo sapiens, UniProt P48736); assay: Inhibition of His-tagged PI3K p110gamma by SPA; method in brief: as §1
[4] = molecular target: Phosphatidylinositol 4,5-bisphosphate 3-kinase catalytic subunit beta isoform (Homo sapiens, UniProt P42338); assay: Inhibition of GST-tagged human PI3K p110-beta by SPA; method in brief: as §1
[5] = molecular target: Phosphatidylinositol 4-phosphate 3-kinase C2 domain-containing subunit beta (Homo sapiens, UniProt O00750); assay: Inhibition of Glu-tagged PI3K C2-beta by SPA
Method in brief: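 SPA as for the class I isoforms, but the PI3K C2β buffer is 20 mM Tris-HCl pH 7.4, 160 mM NaCl, 2 mM DTT, 5 mM MgCl2, 15 mM CaCl2, 0.4 mM EDTA. Run 120 min at room temperature. Captured on WGA-coated SPA beads. IC50 is the mean of at least two determinations.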

[6] = Half life in ip dosed mouse; type: ADME, organism-based; conditions: in vivo
Method in brief: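 Mice dosed intraperitoneally. Plasma half-life determined by HPLC/MS/MS.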

HeLa [7] = assay: Antiproliferative activity against human HeLa cells after 46 hrs; type: functional, cell-based
Method in brief: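 Serum-induced proliferation. Compound (1 µL) spotted into wells, then 1×10^4 cells added. After 46 h incubation, Alamar Blue added; fluorescence read 2 h later at ex 544/em 590 nm.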

Phosphatidylinositol 4,5-bisphosphate 3-kinase catalytic subunit alpha isoform, sequence (P32871 whole entry, canonical isoform): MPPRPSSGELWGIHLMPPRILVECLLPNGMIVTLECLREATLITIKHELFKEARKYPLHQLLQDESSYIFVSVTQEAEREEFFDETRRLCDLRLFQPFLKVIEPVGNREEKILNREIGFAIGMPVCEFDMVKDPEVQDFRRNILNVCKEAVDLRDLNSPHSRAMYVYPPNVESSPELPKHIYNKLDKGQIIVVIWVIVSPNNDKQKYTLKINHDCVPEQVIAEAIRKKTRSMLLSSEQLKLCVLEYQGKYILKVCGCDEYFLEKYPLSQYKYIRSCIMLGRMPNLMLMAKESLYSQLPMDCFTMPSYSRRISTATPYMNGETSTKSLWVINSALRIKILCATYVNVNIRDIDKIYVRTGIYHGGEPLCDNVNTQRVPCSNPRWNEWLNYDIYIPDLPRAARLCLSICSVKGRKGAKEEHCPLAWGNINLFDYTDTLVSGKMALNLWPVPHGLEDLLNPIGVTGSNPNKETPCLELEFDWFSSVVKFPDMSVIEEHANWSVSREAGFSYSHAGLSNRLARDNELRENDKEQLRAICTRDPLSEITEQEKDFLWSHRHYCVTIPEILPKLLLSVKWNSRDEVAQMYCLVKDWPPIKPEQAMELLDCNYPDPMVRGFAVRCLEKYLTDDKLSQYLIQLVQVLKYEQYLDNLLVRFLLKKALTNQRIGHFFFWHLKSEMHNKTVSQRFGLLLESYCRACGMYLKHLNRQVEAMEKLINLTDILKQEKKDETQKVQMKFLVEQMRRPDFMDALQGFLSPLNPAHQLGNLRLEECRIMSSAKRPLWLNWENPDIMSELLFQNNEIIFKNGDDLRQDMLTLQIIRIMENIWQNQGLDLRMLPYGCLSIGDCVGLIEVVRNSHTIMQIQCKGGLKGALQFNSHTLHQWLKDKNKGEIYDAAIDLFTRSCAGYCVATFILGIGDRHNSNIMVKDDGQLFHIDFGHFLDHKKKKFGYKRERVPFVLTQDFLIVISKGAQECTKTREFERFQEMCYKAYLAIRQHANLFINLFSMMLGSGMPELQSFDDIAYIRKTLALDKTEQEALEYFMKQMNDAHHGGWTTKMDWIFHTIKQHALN
Phosphatidylinositol 4-phosphate 3-kinase C2 domain-containing subunit beta, sequence (O00750 whole entry, the tested form may be a part, canonical isoform): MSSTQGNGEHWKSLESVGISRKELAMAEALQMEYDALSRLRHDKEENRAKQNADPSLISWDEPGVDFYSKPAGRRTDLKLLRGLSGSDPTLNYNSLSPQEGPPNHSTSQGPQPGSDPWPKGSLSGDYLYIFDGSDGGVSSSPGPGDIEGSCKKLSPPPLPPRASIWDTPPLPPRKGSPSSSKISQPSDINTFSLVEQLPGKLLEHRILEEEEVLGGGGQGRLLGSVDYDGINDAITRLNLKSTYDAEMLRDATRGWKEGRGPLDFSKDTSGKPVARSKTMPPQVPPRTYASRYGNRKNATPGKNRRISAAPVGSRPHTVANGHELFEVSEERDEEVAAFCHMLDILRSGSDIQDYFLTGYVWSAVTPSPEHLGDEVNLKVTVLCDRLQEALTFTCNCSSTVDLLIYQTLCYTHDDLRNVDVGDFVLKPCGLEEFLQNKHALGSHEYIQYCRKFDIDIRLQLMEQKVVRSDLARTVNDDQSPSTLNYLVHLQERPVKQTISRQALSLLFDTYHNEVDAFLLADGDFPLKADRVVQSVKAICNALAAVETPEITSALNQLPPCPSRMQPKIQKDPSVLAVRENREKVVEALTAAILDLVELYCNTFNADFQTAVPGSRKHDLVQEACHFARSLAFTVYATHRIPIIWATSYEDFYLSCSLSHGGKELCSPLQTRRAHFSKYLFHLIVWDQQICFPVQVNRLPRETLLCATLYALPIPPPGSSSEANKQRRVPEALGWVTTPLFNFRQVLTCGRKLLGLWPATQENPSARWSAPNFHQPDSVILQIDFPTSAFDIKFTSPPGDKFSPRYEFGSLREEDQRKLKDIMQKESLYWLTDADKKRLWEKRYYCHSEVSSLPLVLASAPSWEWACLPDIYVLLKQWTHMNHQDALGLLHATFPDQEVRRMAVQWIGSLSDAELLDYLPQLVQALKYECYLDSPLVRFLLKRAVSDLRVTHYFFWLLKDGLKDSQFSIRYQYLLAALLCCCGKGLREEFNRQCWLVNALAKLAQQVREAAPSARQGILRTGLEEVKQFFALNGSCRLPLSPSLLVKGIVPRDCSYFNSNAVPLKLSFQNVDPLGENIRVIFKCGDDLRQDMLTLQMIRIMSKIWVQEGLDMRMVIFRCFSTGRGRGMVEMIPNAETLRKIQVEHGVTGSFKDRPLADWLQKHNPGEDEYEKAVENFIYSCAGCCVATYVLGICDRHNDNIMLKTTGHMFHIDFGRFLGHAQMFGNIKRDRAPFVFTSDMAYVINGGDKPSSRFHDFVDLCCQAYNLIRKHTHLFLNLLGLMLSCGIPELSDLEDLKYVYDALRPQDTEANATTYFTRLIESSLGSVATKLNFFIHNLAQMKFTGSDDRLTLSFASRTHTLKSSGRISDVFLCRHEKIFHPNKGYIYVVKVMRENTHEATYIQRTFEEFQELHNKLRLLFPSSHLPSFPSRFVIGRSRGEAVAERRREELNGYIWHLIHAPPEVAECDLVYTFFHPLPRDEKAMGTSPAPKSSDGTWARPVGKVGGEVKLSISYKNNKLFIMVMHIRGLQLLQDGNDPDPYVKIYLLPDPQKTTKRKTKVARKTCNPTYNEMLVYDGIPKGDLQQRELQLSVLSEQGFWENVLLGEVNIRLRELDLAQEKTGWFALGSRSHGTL
Phosphatidylinositol 4,5-bisphosphate 3-kinase catalytic subunit beta isoform, sequence (P42338 whole entry, the tested form may be a part, canonical isoform): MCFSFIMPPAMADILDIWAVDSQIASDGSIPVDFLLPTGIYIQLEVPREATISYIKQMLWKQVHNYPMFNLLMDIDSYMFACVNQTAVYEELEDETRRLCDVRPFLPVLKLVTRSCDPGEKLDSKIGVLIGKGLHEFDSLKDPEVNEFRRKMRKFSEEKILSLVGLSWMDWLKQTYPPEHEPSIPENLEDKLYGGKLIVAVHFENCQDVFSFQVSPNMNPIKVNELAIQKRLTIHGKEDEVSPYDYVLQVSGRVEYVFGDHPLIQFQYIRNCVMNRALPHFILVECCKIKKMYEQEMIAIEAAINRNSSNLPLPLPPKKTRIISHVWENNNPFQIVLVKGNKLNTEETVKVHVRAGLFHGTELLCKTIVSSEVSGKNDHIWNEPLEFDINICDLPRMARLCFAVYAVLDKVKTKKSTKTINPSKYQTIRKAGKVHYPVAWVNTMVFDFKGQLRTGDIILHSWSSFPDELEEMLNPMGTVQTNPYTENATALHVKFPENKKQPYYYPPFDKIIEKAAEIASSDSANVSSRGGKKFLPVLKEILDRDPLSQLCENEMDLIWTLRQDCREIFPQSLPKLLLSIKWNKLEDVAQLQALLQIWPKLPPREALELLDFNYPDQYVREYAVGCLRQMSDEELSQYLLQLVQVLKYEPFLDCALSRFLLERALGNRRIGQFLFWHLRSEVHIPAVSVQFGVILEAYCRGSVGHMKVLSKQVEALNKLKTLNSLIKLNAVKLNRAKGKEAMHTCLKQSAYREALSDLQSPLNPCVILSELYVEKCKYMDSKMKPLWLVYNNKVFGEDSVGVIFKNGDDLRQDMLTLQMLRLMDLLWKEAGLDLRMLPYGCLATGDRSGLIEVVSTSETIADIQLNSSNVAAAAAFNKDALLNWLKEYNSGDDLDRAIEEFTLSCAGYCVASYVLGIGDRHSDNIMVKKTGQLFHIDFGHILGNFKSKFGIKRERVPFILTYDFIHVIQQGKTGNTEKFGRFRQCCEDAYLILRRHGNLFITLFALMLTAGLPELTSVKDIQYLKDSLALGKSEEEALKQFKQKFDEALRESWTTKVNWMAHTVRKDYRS
Phosphatidylinositol 4,5-bisphosphate 3-kinase catalytic subunit gamma isoform, sequence (P48736 whole entry, canonical isoform): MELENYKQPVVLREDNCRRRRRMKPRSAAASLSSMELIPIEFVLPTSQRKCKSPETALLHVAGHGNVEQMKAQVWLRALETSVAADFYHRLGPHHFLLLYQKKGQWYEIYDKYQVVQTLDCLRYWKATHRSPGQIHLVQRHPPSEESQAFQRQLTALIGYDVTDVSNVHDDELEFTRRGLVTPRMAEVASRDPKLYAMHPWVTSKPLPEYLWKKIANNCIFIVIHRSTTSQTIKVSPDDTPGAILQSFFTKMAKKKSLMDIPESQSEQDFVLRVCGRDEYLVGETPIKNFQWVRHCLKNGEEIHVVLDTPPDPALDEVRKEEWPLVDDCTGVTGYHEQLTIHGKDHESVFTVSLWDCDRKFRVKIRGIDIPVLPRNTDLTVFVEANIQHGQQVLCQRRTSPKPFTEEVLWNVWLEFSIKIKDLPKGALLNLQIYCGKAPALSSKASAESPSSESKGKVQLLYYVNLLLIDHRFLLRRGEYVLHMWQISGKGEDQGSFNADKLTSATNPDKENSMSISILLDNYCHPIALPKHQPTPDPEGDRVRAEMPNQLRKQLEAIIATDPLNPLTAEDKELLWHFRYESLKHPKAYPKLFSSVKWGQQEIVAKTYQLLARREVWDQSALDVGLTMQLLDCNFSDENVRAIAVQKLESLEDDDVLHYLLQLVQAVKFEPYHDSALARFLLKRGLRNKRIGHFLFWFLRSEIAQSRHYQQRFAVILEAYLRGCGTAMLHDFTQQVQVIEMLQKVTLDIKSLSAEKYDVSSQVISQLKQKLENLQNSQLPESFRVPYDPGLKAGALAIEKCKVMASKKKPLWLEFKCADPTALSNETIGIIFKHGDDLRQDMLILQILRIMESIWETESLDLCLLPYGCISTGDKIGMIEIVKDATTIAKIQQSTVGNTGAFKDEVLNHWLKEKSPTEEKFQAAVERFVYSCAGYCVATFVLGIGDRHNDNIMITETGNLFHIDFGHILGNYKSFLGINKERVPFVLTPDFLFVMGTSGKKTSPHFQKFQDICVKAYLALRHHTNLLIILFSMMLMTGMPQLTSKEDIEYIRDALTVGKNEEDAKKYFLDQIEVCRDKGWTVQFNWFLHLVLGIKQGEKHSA

| SMILES | IC50 [1] [nM] | IC50 (A375 (human)) [nM] | other results |
| --- | --- | --- | --- |
| Cc1ccc([N+](=O)[O-])cc1[S+]([O-])c1nc(-c2cnc3ccc(Cl)cn23)cs1 (centres undefined) | 31 | 270 | – |
| Cc1ccc([N+](=O)[O-])cc1Sc1nc(-c2cnc3ccc(Cl)cn23)cs1 | 82 | 3370 | – |
| Cc1ccc([N+](=O)[O-])cc1S(=O)(=O)c1nc(-c2cnc3ccc(Cl)cn23)cs1.Cl | 2.8 | 140 | Activity (HeLa [2]): 37%; IC50 [3]: 230 nM; IC50 [4]: 170 nM; IC50 [5]: 100 nM; half-life [6]: 2.6 h; IC50 (HeLa [7]): 210 nM |
| O=[N+]([O-])c1ccc(CO)c([S+]([O-])c2nc(-c3cnc4ccc(Cl)cn34)cs2)c1 (centres undefined) | 20 | 19000 | – |
| Cc1nc2ccccn2c1-c1ccn(S(=O)(=O)c2ccc(F)cc2)n1 | 670 | 23000 | – |
| O=c1cc(N2CCOCC2)oc2c(-c3ccccc3)cccc12 [LY-294002] | – | 8400 | IC50 [5]: 2100 nM |

More lines, main results first:

| IC50 [1] [nM] | IC50 (A375 (human)) [nM] | SMILES | other results |
| --- | --- | --- | --- |
| 760 | – | Cc1nc2ccc(Cl)cn2c1-c1ccn(S(=O)(=O)c2ccc(F)cc2)n1 | – |
| 2.8 | 830 | Cc1ccc([N+](=O)[O-])cc1S(=O)(=O)n1ccc(-c2c(C)nc3ccc(Cl)cn23)n1 | – |
| 100 | 12000 | Cc1ccc([N+](=O)[O-])cc1S(=O)(=O)n1ccc(-c2cnc3ccc(Cl)cn23)c1 | – |
| 3.1 | 730 | Cc1ccc([N+](=O)[O-])cc1S(=O)(=O)n1ccc(-c2c(C)nc3ccc(Br)cn23)n1 | – |
| 280 | – | Cc1nc2ccc(Cl)cn2c1-c1ccn(S(=O)(=O)c2cccc([N+](=O)[O-])c2)n1 | – |
| > 30000 | – | Cc1nc2ccc(Cl)cn2c1-c1ccn(S(=O)(=O)c2ccc([N+](=O)[O-])cc2)n1 | – |
| 1.8 | 170 | Cc1ccc([N+](=O)[O-])cc1S(=O)(=O)n1ccc(-c2cnc3ccc(Br)cn23)n1 | – |
